Source: ChEMBL document CHEMBL1131157, “Potent and selective non-cysteine-containing inhibitors of protein farnesyltransferase” (J Med Chem, 1998)

Key:
[1] = target: Protein farnesyltransferase (Bos taurus, UniProt P29702+P49355); test: In vitro inhibition of farnesyltransferase from bovine brain
NIH3T3 [2] = test: (§1) Inhibition of Ha-Ras processing in NIH3T3 Ras transformed cells.; assay type: functional, Homo sapiens; conditions: Mus musculus, read-out: ED50 (the source's name)
In short: (§2)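 Subconfluent Ras-transformed NIH3T3 cells dosed with compounds; lysates boiled 5 min in Laemmli buffer, resolved on 15% Tris-glycine gel, blotted to nitrocellulose, probed with anti-Ras antibody Y13-238; bands by ECL, quantified by densitometry. Single determinations unless limits given; assay reliability ±50-100%.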

NIH3T3 [3] = test: as §1; assay type: functional, cell-based, Homo sapiens; conditions: Mus musculus; in short: as §2

Row | Structure (SMILES) | IC50 [1] | EC50 (NIH3T3 [2]) | EC50 (NIH3T3 [3])
1 | COCC[C@H](NC(=O)c1ccc(COc2cccnc2)cc1-c1ccccc1)C(=O)O | 1000 nM |  | 
2 | CS(=O)(=O)CC[C@H](NC(=O)c1ccc(CNc2cccnc2)cc1-c1ccccc1)C(=O)O | 17 nM | 100000 nM | 
3 | CCc1ccccc1-c1cc(COc2cccnc2)ccc1C(=O)N[C@@H](CCSC)C(=O)O | 0.35 nM |  | < 100 nM
4 | CSCC[C@H](NC(=O)c1ccc(OCc2cccnc2)cc1-c1ccccc1)C(=O)O | 6.6 nM |  | 
5 | CSCC[C@H](NC(=O)c1ccc(NC(=O)c2cccnc2)cc1-c1ccccc1)C(=O)O | 70 nM |  | 50000 nM
6 | CSCC[C@H](NC(=O)c1ccc(NC(=O)c2ccncc2)cc1-c1ccccc1)C(=O)O | > 1000 nM |  | 
7 | CSCC[C@H](NC(=O)c1ccc(COc2cccnc2)cc1-c1ccc(C)cc1)C(=O)O | 360 nM |  | 
8 | CSC[C@H](NC(=O)c1ccc(COc2cccnc2)cc1-c1ccccc1)C(=O)O | > 1000 nM |  | 
9 | CSCC[C@H](NC(=O)c1ccc(NCc2cccnc2)cc1-c1ccccc1)C(=O)O | 20 nM |  | 40000 nM
10 | CSCC[C@@H](C(=O)O)N(C)C(=O)c1ccc(CNc2cccnc2)cc1-c1ccccc1 | 160 nM | 100000 nM | 
11 | CSCC[C@H](NC(=O)c1ccc(CSc2cccnc2)cc1-c1ccccc1C)C(=O)O | 0.69 nM |  | 
12 | COc1ccccc1-c1cc(COc2cccnc2)ccc1C(=O)N[C@@H](CCSC)C(=O)O | 3.3 nM |  | 10000 nM
13 | COc1ccc(-c2cc(COc3cccnc3)ccc2C(=O)N[C@@H](CCSC)C(=O)O)cc1 | 230 nM |  | 
14 | CSCC[C@@H](NC(=O)c1ccc(CNc2cccnc2)cc1-c1ccccc1)C(=O)O | 140 nM |  | 
15 | CCCC[C@H](NC(=O)c1ccc(COc2cccnc2)cc1-c1ccccc1)C(=O)O | > 1000 nM |  | 
16 | CSCC[C@H](NC(=O)c1ccc(COc2cccnc2)cc1-c1ccccc1)C(=O)O | 4.3 nM |  | 5000 nM
17 | CSCC[C@H](NC(=O)c1ccc(NC(=O)c2ccccn2)cc1-c1ccccc1)C(=O)O | > 1000 nM |  | 
18 | CSCC[C@H](NC(=O)c1ccc(COc2cccnc2)cc1-c1ccccc1Cl)C(=O)O | 0.61 nM |  | 400 nM
19 | CSCC[C@H](NC(=O)c1ccc(CS(=O)(=O)c2cccnc2)cc1-c1ccccc1)C(=O)O | 550 nM |  | 
20 | CSCC[C@H](NC(=O)c1ccc(CNc2cccnc2)cc1-c1ccccc1)C(=O)O | 6.8 nM |  | 10000 nM
21 | COc1cccc(-c2cc(COc3cccnc3)ccc2C(=O)N[C@@H](CCSC)C(=O)O)c1 | 12 nM |  | 
22 | COC(=O)[C@H](CCSC)NC(=O)c1ccc(NC[C@@H](N)CS)cc1-c1ccccc1 |  | 200 nM | 
23 | CSCC[C@H](NC(=O)c1ccc(COc2cccnc2)cc1-c1ccccc1C(F)(F)F)C(=O)O | 0.5 nM |  | 300 nM
24 | NC(=O)CC[C@H](NC(=O)c1ccc(COc2cccnc2)cc1-c1ccccc1)C(=O)O | 48 nM |  | 
25 | CSCC[C@H](NC(=O)c1ccc(CSc2cccnc2)cc1-c1ccccc1)C(=O)O | 10 nM |  | 10000 nM
26 | CSCC[C@H](NC(=O)c1ccc(COc2cccnc2)cc1-c1ccccc1C)C(=O)O | 0.4 nM |  | 350 nM
27 | CSCC[C@H](NC(=O)c1ccc(COc2cccnc2)cc1-c1cccc(C)c1)C(=O)O | 5.4 nM |  | 
28 | CSCC[C@H](NC(=O)c1ccc(NC[C@@H](N)CS)cc1-c1ccccc1)C(=O)O |  | 1000 nM | 
29 | CSCC[C@H](NC(=O)c1ccc(NC(=O)c2cccnc2)cc1-c1ccccc1C)C(=O)O | 1.6 nM |  | 
30 | CSCC[C@H](NC(=O)c1ccc(NCc2cccnc2)cc1-c1ccccc1C)C(=O)O | 1.5 nM |  | 
